{
  "source": "ChEMBL document CHEMBL1255381",
  "about": "“Golgicide A reveals essential roles for GBF1 in Golgi assembly and function” (Nat Chem Biol, 2009)",
  "assay_type_in_all_cases": "cell-based",
  "conditions_in_all_cases": "Chlorocebus sabaeus",
  "key": {"[1]": {"test_system": "Vero", "assay": "Inhibition of Arf1 in african green monkey Vero cells assessed as rapid COPI redistribution from golgi at 10 ug/ml after 5 mins by immunofluorescence method"}, "[2]": {"test_system": "Vero", "assay": "Inhibition of Arf1 in african green monkey Vero cells assessed as rapid AP-1 dispersal from golgi membranes at 10 ug/ml after 5 mins by immunofluorescence method"}, "[3]": {"test_system": "Vero", "assay": "Inhibition of Arf1 in african green monkey Vero cells assessed as rapid GGA3 dispersal from trans golgi network at 10 ug/ml after 5 mins by immunofluorescence method"}, "[4]": {"test_system": "Vero", "assay": "Inhibition of Arf1 in african green monkey Vero cells overexpressing BIG1 assessed as punctate and diffuse distribution of medial-Golgi marker giantin from golgi at 10 ug/ml after 1 hr by immunofluorescence method"}, "[5]": {"test_system": "Vero", "assay": "Inhibition of GBF1 QNV deleted mutant in african green monkey Vero cells assessed as effect on change in golgi morphology at 10 uM after 1 hr by immunofluorescence method"}, "[6]": {"test_system": "Vero", "assay": "Inhibition of Arf1 in african green monkey Vero cells expressing GBF1 QNV deleted mutant assessed as effect on change in golgi morphology at 10 ug/ml after 1 hr by immunofluorescence method"}, "[7]": {"test_system": "Vero", "assay": "Inhibition of GBF1 QNV to AAA mutant in african green monkey Vero cells assessed as effect on change in golgi morphology at 10 uM after 1 hr by immunofluorescence method"}, "[8]": {"test_system": "Vero", "assay": "Inhibition of Arf1 in african green monkey Vero cells expressing GBF1 QNV to AAA mutant assessed as effect on change in golgi morphology at 10 ug/ml after 1 hr by immunofluorescence method"}, "[9]": {"test_system": "Vero", "assay": "Inhibition of Arf1 in african green monkey Vero cells assessed as decrease in Arf1-GTP levels at 10 ug/ml after 1 hr", "outline": "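Vero cells transduced with adenoviral Arf1-V5, alone or with GBF1-ML-HA; next day reseeded, then 45 min at 37°C with medium, BFA 10 µg/ml or compound 10 μM. Lysates pulled down with GGA3 VHS-GAT-GST on glutathione agarose, 30 min 4°C; Arf1-GTP by anti-V5 Western, band densitometry, duplicate experiments averaged.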"}, "[10]": {"test_system": "Vero", "assay": "Restoration of Arf1-GTP levels in african green monkey Vero cells expressing GBF1-M832L mutant at 10 ug/ml after 1 hr"}, "[11]": {"test_system": "Vero", "assay": "Inhibition of GBF1 in african green monkey Vero cells assessed as inhibition of StxB-SS retrogade transport from endosomes to TGN at 10 uM by immunofluorescence method"}, "[12]": {"test_system": "Vero", "assay": "Inhibition of Arf1 in african green monkey Vero cells assessed as inhibition of StxB-SS retrogade transport from endosomes to TGN at 10 ug/ml by immunofluorescence method"}, "[13]": {"test_system": "Vero", "assay": "Inhibition of Arf1 in african green monkey Vero cells expressing GBF1-M832L mutant assessed as inhibition of StxB-SS retrogade transport from endosomes to TGN in african green monkey Vero cells at 10 ug/ml by immunofluorescence method"}, "[14]": {"test_system": "Vero", "assay": "Inhibition of GBF1 in african green monkey Vero cells assessed as punctate and diffuse distribution of medial-Golgi marker giantin […] at 10 uM after 1 hr by immunofluorescence method"}, "[15]": {"test_system": "Vero", "assay": "Induction of GBF1 in african green monkey Vero cells assessed as punctate and diffuse distribution of cis-Golgi marker GM130 from TGN at 10 uM after 1 hr by immunofluorescence method"}, "[16]": {"test_system": "Vero", "assay": "Inhibition of Arf1 in african green monkey Vero cells assessed as punctate and diffuse distribution of medial-Golgi marker giantin at 10 ug/ml after 1 hr by immunofluorescence method"}, "[17]": {"test_system": "Vero", "assay": "Inhibition of Arf1 in african green monkey Vero cells assessed as punctate and diffuse distribution of cis-Golgi marker GM130 at 10 ug/ml after 1 hr by immunofluorescence method"}, "[18]": {"test_system": "Vero", "assay": "Inhibition of GBF1 in african green monkey Vero cells assessed as tubule formation from trans golgi network and endosomes before its dispersal in african green monkey Vero cells at 10 uM after 1 hr by immunofluorescence method"}, "[19]": {"test_system": "Vero", "assay": "Inhibition of Arf1 in african green monkey Vero cells assessed as tubule formation from trans golgi network and endosomes before its dispersal at 10 ug/ml after 1 hr by immunofluorescence method"}, "[20]": {"test_system": "Vero", "assay": "Inhibition of Arf1 in african green monkey Vero cells assessed as giantin positive punctate structures in contact with Sec31-positive ER exit site at 10 ug/ml after 1 hr by immunofluorescence method", "outline": "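Vero cells given BFA 10 μg/ml or compound 10 μM for 60 min, fixed, co-stained for giantin and ER exit site marker Sec31; giantin puncta relative to ERES scored by immunofluorescence.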"}},
  "note": "Activity calls are given as the source filed them. No cut-off for these calls is given here.",
  "data": [
    {"compound": "C[C@H]1CCC/C=C/[C@@H]2C[C@H](O)C[C@H]2[C@H](O)/C=C/C(=O)O1", "values": [
      {"measurement": "inhibition", "setting": "[1]", "result": "Active"},
      {"measurement": "inhibition", "setting": "[2]", "result": "Active"},
      {"measurement": "inhibition", "setting": "[3]", "result": "Active"},
      {"measurement": "inhibition", "setting": "[4]", "result": "inactive"},
      {"measurement": "inhibition", "setting": "[5]", "result": "Active"},
      {"measurement": "inhibition", "setting": "[6]", "result": "inactive"},
      {"measurement": "inhibition", "setting": "[7]", "result": "Active"},
      {"measurement": "inhibition", "setting": "[8]", "result": "inactive"},
      {"measurement": "inhibition", "setting": "[9]", "result": "Active"},
      {"measurement": "Activity", "setting": "[10]", "result": "inactive"},
      {"measurement": "inhibition", "setting": "[11]", "result": "Active"},
      {"measurement": "inhibition", "setting": "[12]", "result": "Active"},
      {"measurement": "inhibition", "setting": "[13]", "result": "inactive"},
      {"measurement": "inhibition", "setting": "[14]", "result": "Active"},
      {"measurement": "Activity", "setting": "[15]", "result": "Active"},
      {"measurement": "inhibition", "setting": "[16]", "result": "Active"},
      {"measurement": "inhibition", "setting": "[17]", "result": "Active"},
      {"measurement": "inhibition", "setting": "[18]", "result": "inactive"},
      {"measurement": "inhibition", "setting": "[19]", "result": "Active"},
      {"measurement": "inhibition", "setting": "[20]", "result": "Active"}
    ]}
  ]
}
